PRMT1 FP inh = inhibitors of human PRMT1; Q99873; recombinant PRMT1, activity-based probe fluorescence polarization; inhibition, % at 2.79 µM; hit rate 1.3% among 370,000; AID 652257;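 active means inhibition above about 21% made by adding two undisclosed values, limit read from the data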
Target sequence (Q99873 whole entry, looked up): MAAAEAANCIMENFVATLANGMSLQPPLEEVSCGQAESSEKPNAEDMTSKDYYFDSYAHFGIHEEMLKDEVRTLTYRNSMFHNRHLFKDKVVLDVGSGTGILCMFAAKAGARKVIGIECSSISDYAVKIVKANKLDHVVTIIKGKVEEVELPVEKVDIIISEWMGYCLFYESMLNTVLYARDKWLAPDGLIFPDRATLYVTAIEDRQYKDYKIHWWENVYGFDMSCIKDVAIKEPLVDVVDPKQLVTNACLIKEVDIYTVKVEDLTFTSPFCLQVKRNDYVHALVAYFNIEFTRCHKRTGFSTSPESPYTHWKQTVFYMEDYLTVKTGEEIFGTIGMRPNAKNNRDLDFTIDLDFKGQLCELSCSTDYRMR
SIAE primary = human SIAE inhibition, primary screen; Q9HAT2; inhibition, % at 9.66 µM; SIAE FP-Rh probe binding, fluorescence polarization; hit rate 0.69% among 370,000;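 active means inhibition above a cutoff: mean of compounds within the control limits plus 3 SD of those, cut at about 17% in these data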;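 further: 0% = plate median of compound wells and 100% = probe without SIAE protein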
mABHD4 FP = inhibitors of mouse ABHD4. purified mABHD4, FP-Rh probe fluorescence polarization. inhibition, % at 8.92 µM. hit rate 0.54% among 370,000;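 active means inhibition exceeding the mean over every tested compound plus 3 SD, cut at about 30% in these data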;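 further: 0% = plate median of compound wells and 100% = S159A mutant with DMSO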
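Doses – 8.92 µM, single dose · Material – wild-type mouse ABHD4 protein · Replication – single well per compound (singlicate) · Measure – percent inhibition of probe binding, normalized to plate controls · Schedule – 45 min compound pre-incubation plus 60 min probe step, 25 °C · Detection – fluorescence polarization with parallel and perpendicular emission, 525/598 nm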
rCAG RNA binder = r(CAG) repeat RNA binding. TO-PRO-1 dye displacement fluorescence. inhibition, % at 3 µM. hit rate 1.3% among 370,000;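 active means inhibition above the plate cutoff, the mean of all test compounds on that plate plus 3 SD, cut at about 35% in these data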;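 further: 0% = DMSO alone and 100% = 100 µM mitoxantrone as full dye displacement; higher means more dye released from RNA so lower well fluorescence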
TCR-CD3 inh = human TCR-CD3 binding inhibition. TAMRA-labeled TCR probe fluorescence, biochemical. inhibition, % at 9.4 µM. hit rate 0.37% among 360,000; in the data active means inhibition above about 19%;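 further: recombinant mutant TCR 2C K166C tagged with TAMRA read by polarization; 0% = receptor in buffer alone and 100% = receptor with positive control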
rCAG bind conf = r(CAG) RNA repeat binding, confirmation; shares compounds with rCAG RNA binder; AID 652065; TO-PRO-1 dye displacement fluorescence; hit rate 70% among 4,300; inhibition, % at 3 µM;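 active means inhibition above a per-plate cutoff, the mean inhibition of sample wells plus 3 SD, cut at about 35% in these data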;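 further: loss of TO-PRO-1 fluorescence as compound displaces dye from 1x1 AA loop RNA; 0% = DMSO only wells and 100% = 100 µM mitoxantrone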
dCAG dye counter = counter-screen for rCAG RNA binders: DNA CAG dye complex inhibitors; hit rate 94% among 4,300; shares compounds with rCAG RNA binder; d(CAG) DNA oligo TO-PRO-1 dye displacement, fluorescence; inhibition, % at 3 µM;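 active means inhibition above its plate's cutoff, the mean test-well inhibition plus 3 SD, cut at about 4.8% in these data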;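 further: 0% = DNA dye mix with DMSO and 100% = 100 µM mitoxantrone; hits displace the dye from DNA and so lower well fluorescence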
An asterisk follows results filed as active; / = no result shown. Only some compounds are listed: those with a hit (about 3.3% of all), similar ones and a draw of the others.

SMILES	PRMT1 FP inh	SIAE primary	mABHD4 FP	rCAG RNA binder	TCR-CD3 inh	rCAG bind conf	dCAG dye counter
O=C(Cn1cc2c(n1)CCCCC2)NCc1ccccc1	-4	1	2	41*	5	6	2
NC(=O)NC(=O)CC1S/C(=N/N=C/c2ccccc2)NC1=O (stereo unspecified)	13	2	-14	1	-10	/	/
O=C(NCc1cccc(Cl)c1)c1ccc(S(=O)(=O)Nc2cccc(C(F)(F)F)c2)cc1	1	-46	-77	42*	2	45*	9.1*
COc1ccc(-c2nn(-c3ccccc3)cc2/C=C/C(=O)O)cc1[N+](=O)[O-]	3	-22	-6	56*	-4	48*	12*
O=C(Nc1nc(-c2ccccc2)cs1)c1ccccc1F	-2	-10	-15	4	0	/	/
Oc1ccc(N=Nc2c(O)ccc3ccccc23)cc1	4	13	19	41*	-10	34	17*
O=C(NCc1ccccc1)c1ccc2c(=O)[nH]c3c(C(=O)NCC4CCCO4)sc(=S)n3c2c1 (stereo unspecified)	1	-2	26	50*	5	91*	66*
CSC(=NS(=O)(=O)c1ccccc1)NNC(=O)c1c(-c2c(Cl)cccc2Cl)noc1C	1	1	4	35*	3	24	4
CCn1c(C)cc(/C=C2\NC(=O)N(CC(=O)Nc3cccc(C)c3)C2=O)c1C	1	-3	-12	25	-25	/	/
Cc1cc(C)n(CC(=O)N2CCCC(N3CCN(c4ccc(F)cc4)CC3)C2)n1 (stereo unspecified)	-1	2	-1	-7	4	/	/
Cc1cc(C)cc(N(CC(=O)Nc2ccc(C(F)(F)F)cc2)S(=O)(=O)c2c(C)[nH]c(=O)[nH]c2=O)c1	3	-21	-20	49*	-2	52*	16*
O=C(O)COc1ccccc1-c1nc(-c2ccccc2)c(-c2ccccc2)[nH]1	4	3	10	63*	-1	51*	13*
CCN(CC)c1ccc(/C=N/NC(=O)OC)c(O)c1	1	7	8	-2	-1	/	/
COC(=O)Cn1nc(-c2ccccc2)c2cccc(C(F)(F)F)c21	5	-2	-8	/	/	/	/
C=CCN1[C@H](CO)[C@H](c2ccccc2)[C@@H]1C#N	6	-5	8	4	/	/	/
C#CCN1CC(COCCCC)Oc2cccc(Oc3ccc(C(C)(C)C)c(C)c3)c2S1(=O)=O (stereo unspecified)	-5	-5	-4	3	2	/	/
O=C(Nc1ccc(-c2nc3ccccc3[nH]2)cc1)c1ccccc1NS(=O)(=O)c1ccc(F)cc1	-2	-18	-114	92*	14	90*	70*
O=C(Cc1ccccc1)NN1C(=O)/C(=C/c2ccccc2C(=O)O)SC1=S	0	2	-3	7	10	/	/
CCCC(=O)OC12CCCN(C1)/C(=C/c1cccc(OC)c1)C2 (stereo unspecified)	-5	0	1	-4	/	/	/
O=C(O)COc1ccc(/C=N/NC(=O)/C(=C/C=C/c2ccccc2)NC(=O)c2ccccc2)cc1	-1	-6	-3	53*	-8	43*	17*
O=C(C=Cc1ccc2c(c1)OCO2)c1ccccc1	3	9	-1	1	1	/	/
O=C(CCN1C(=O)S/C(=C\c2ccccc2)C1=O)Nc1ccc(S(=O)(=O)Nc2nccs2)cc1	12	-6	-12	77*	0	74*	39*
Cc1sc(NC(=O)CSc2nc(N)cc(N)n2)c(C#N)c1C	-1	-3	-2	7	-4	/	/
CCCOc1ccc(C2C(C(=O)c3cc4ccccc4o3)=C(O)C(=O)N2c2cc(C)on2)cc1OC (stereo unspecified)	-1	-7	-1	40*	-3	76*	42*
CN(c1ccc(NC(=O)Cc2c[nH]c3ccccc23)cc1)c1ccccn1	2	14	10	7	-7	/	/
SMILES	PRMT1 FP inh	SIAE primary	mABHD4 FP	rCAG RNA binder	TCR-CD3 inh	rCAG bind conf	dCAG dye counter
COc1cccc(OCc2cc(/C=N/Nc3ccc(C(=O)O)cc3)ccc2OC)c1	10	3	34*	64*	0	74*	37*
O=S1(=O)CC2c3ccccc3CN2CN1Cc1ccccc1 (stereo unspecified)	-2	3	-1	5	/	/	/
CCN(c1ccc(OC)cc1)S(=O)(=O)c1nnc(NC(=O)c2ccco2)s1	9	2	7	20	-2	/	/
COC(=O)c1sc(N2C(=O)C(=O)/C(=C(/O)c3ccccc3)C2c2ccco2)nc1C (stereo unspecified)	3	0	-3	37*	2	31	6.3*
CCOc1ccc(NC(=O)/C(C#N)=C/c2cn(CC(=O)O)c3ccccc23)cc1	4	-6	-1	56*	0	50*	15*
O=C(O)CN1C(=O)/C(=C/c2ccc(SCc3ccccc3)o2)SC1=S	17	-10	6	41*	2	59*	31*
CCCCc1c(-c2ccccc2OC)ncn1Cc1ccc(Cl)cc1Cl	-4	1	4	2	1	/	/
CCC[C@H]1[C@@H](NCC2CCCCC2)CC[C@@]23CCCN2C(=O)CCC[C@@H]13	-3	-3	-1	/	/	/	/
Oc1ccc(C2Nc3cccc4cccc(c34)N2)c(O)c1	1	20*	-5	75*	2	64*	44*
O=C(Nc1cccc(Cl)c1)Nc1sccc1-c1nc2ccccc2s1	0	-21	-60	35*	-12	27	18*
CCOC(=O)CC[C@@]1(C(=O)OCC)C[C@@H](CC(=O)N2CCN(C(=O)c3ccco3)CC2)C(=O)N2CCCC=C21	-5	0	6	3	/	/	/
Cc1ccc(NC(=O)c2ccccc2NS(=O)(=O)c2ccc(Cl)s2)cc1	-2	-10	-38	85*	3	72*	34*
COc1ccc(Cc2nnc(NS(=O)(=O)c3ccc([N+](=O)[O-])cc3)s2)cc1	3	3	-3	44*	8	49*	17*
CC(C)(C)NS(=O)(=O)c1ccc(NC(=O)c2cc(-c3ccccc3)nc3ccccc23)cc1	0	-3	-8	6	4	/	/
COc1cccc(C(c2c(C)[nH]n(-c3ccccc3)c2=O)c2c(C)[nH]n(-c3ccccc3)c2=O)c1OC	-2	9	4	54*	6	42*	14*
Cc1cc(N2C(=O)C(O)=C(C(=O)c3ccc(C)o3)C2c2cccc(Cl)c2)no1 (stereo unspecified)	13	-4	-2	27	-13	/	/

Source: PubChem BioAssay
